High-throughput results as filed in PubChem BioAssay.
pCIP destab: p/CIP-EGFP fusion destabilizers, primary screen, fluorescence, F442A cells. 16 h. decrease of EGFP signal, % at 10 µM. hit rate 0.01% among 290,000. AID 1984, 2009;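 active = EGFP signal decrease of at least 30% at 10 µM or well 3 SD below plate mean, unless failing retest; inactive = the rest, including hits failing retest or dose response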
VLA-4 inh: inhibition in human VLA-4 binding assay, primary screen, VLA-4 allosteric modulator project, MLPCN library, flow cytometry, VLA-4 expressing cells; AID 2557, 2010; ligand binding flow cytometry; Integrin alpha-4 (Homo sapiens), P13612; inhibition, % (about 7 µM as worked out from the volumes in the protocol); hit rate 0.2% among 330,000; in the data active = inhibition above about 50%
Arrestin-AP2 inh: inhibitors of beta-arrestin/AP2 binding, primary screen, biochemical, GPCR trafficking, flow cytometry | FITC-arrestin peptide / GST-AP2 beads; AP2 beta2 appendage carries R879A mutation | inhibition, % at 10 µM | hit rate 0.31% among 340,000 | AID 504490, 2011;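 active = inhibition above a set limit, near 3 SD of compounds lacking own fluorescence, cut at about 54% in these data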
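test system = AP2 appendage R879A on GSH beads | buffer or medium = PBS plus Tween 20 (0.05%) and BSA (0.1%) | incubation = 12 min plus 1 h, RT | detection = bead flow cytometry, FITC channel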
JMJD2C inh: inhibitors of GASC-1 histone demethylase, primary screen, biochemical, fluorescence, DELFIA europium; Lysine-specific demethylase 4C (Homo sapiens), Q9H3R0; GST-JMJD2C(1-420) H3K9me3 demethylation; hit rate 0.069% among 330,000; AID 2099, 2009; inhibition, % at 2.35 µM;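 active = more than half of a compound's replicate wells show inhibition beyond 50%, single wells judged on their own value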;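 note: signal counts dimethyl H3K9 product captured on neutravidin plate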
Target sequence (Q9H3R0 1-420 limits assumed): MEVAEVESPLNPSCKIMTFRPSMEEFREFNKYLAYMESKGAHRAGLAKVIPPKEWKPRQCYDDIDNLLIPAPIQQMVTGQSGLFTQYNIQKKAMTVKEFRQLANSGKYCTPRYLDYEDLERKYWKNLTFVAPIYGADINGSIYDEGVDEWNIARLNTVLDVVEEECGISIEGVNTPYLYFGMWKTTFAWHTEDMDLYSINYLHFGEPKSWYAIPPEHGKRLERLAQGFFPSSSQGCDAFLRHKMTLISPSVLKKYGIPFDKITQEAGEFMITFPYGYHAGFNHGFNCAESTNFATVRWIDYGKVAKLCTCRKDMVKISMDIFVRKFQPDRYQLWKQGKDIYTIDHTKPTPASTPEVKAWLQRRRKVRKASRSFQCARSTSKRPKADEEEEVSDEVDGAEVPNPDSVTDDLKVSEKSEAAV
Arr-AP2 CP1: inhibitors of arrestin peptide binding to AP2, confirmation, biochemical, cherry pick 1, flow cytometry beads | shares compounds with Arrestin-AP2 inh | GST-AP2 beads, FITC arrestin peptide binding; GST-fused beta2-adaptin appendage, R879A mutant | inhibition, % at 10 µM | hit rate 2% among 1,300 | AID 504908, 2011;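 active = inhibition above a set limit, roughly 3 SD of non-fluorescent compound noise, cut at about 38% in these data; inactive = inhibition at or below that limit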;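 note: loss of bead fluorescence from 50 nM FITC arrestin peptide bound to appendage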
GST-FITC bead: GST-fluorescein capture on glutathione beads, confirmation, artefact control for arrestin-AP2 inhibitor project, biochemical, cherry pick 1, flow cytometry; shares compounds with Arrestin-AP2 inh; GST-fluorescein binding to GSH beads, fluorescence, counter-screen; inhibition, % at 10 µM; hit rate 2% among 1,300; AID 588338, 2011;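 active = inhibition above 50%, about 3 SD of the inhibition seen with non-fluorescent compounds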;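 note: fluorescein maleimide labelled GST captured on 4 micron glutathione beads; higher means more loss of bead fluorescence from quenching or blocked binding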
Of the large screens only hits and unclear results are named; the others gave an inactive call (follow-up assays come after a bar, where shown); ! = not active in a repeat. Compounds with a hit are over-represented: about 0.57% of the library has one in this group of screens.

O=C(N/N=C/c1ccco1)c1cc(-c2ccc3ccccc3c2)n[nH]1	Arrestin-AP2 inh 55.7 | Arr-AP2 CP1 inactive | GST-FITC bead inactive
CC(C)c1ccc(OCc2ccc(C(=O)N3CCN(c4ccccn4)CC3)cc2)cc1	Arrestin-AP2 inh 56 | Arr-AP2 CP1 inactive | GST-FITC bead inactive
CCC(=O)Nc1ccc(C(=O)c2ccccc2)cc1	Arrestin-AP2 inh 84.2 | Arr-AP2 CP1 inactive | GST-FITC bead inactive
c1ccc2oc(NC3=NCN(CC4CCCO4)CN3)nc2c1 (stereo not drawn)	none
COC(C[C@@H]1O[C@@H]1[C@@H](O)[C@@H](C)OCc1ccccc1)OC	none (no result: VLA-4 inh)
Cc1cccc(OCC(=O)N2CCC(N3CCOCC3)CC2)c1	none
CN1CCN(C(=O)c2ccc(Cn3cc(Cl)cn3)o2)CC1	none
CCCC(=O)Nc1ccc(Sc2ccc([N+](=O)[O-])cc2)cc1	none
CCN(CC)c1ccc(NS(=O)(=O)c2ccc(-c3ccc(=O)[nH]n3)o2)c(C)c1	Arrestin-AP2 inh 57.1 | Arr-AP2 CP1 inactive | GST-FITC bead inactive
CCCOc1ccccc1/C=C(\C#N)C(=O)Nc1cccc(C)n1	none
Cc1cc(C)c(-c2cc(C(=O)Nc3c(C)n(C)n(-c4ccccc4)c3=O)[nH]n2)c(O)c1	none
CCCSc1nc2ccccc2n1CC(=O)O	none
COc1ccc(S(=O)(=O)N(C)c2ccc(C(=O)N3CCN(c4ccccc4)CC3)cc2)cc1OC	none
CC(/C=C/C(=O)c1ccc(C)cc1)=C\c1ccccc1	none
Cc1ccc(S(=O)(=O)N2[C@@H](c3ccccc3)C(C(=O)O)=CC[C@H]2c2cccc(C)c2)cc1	none (no result: pCIP destab)
CC(C)CSc1nc2ccccc2n1CC(=O)O	Arrestin-AP2 inh 54.9 | Arr-AP2 CP1 inactive | GST-FITC bead inactive
Cc1ccc(NC(=O)/C(C#N)=N/Nc2ccc(C(=O)O)cc2)c(C)c1	none
CCCN(CC(=O)Nc1ccccc1C)C(=O)C1CCN(c2ncnc3sc(C)c(C)c23)CC1	none (no result: pCIP destab)
COc1cc(OC)cc(C(=O)O/N=C(\N)c2ccccn2)c1	Arrestin-AP2 inh 55 | Arr-AP2 CP1 inactive | GST-FITC bead inactive
CCn1ncc(Br)c1C(=O)NC1CCCCCCC1	Arrestin-AP2 inh 60.0 | Arr-AP2 CP1 inactive | GST-FITC bead inactive
COC(=O)Nc1ccc(S(=O)(=O)N2CCCC(C(=O)N3CCN(C)CC3)C2)cc1 (stereo not drawn)	none
Nc1nc(-c2ccccc2)nc2sc3c(c12)CCCC3	Arrestin-AP2 inh 65 (no result: VLA-4 inh) | Arr-AP2 CP1 inactive | GST-FITC bead inactive
CCn1c(=O)n(CC)c2cc(N3CCCC3)c(NC(=O)c3ccc(F)cc3)cc21	none | Arr-AP2 CP1 inactive | GST-FITC bead inactive
CCOc1ccc(/C=N/NC(=O)Cc2csc(Nc3cccc(C(F)(F)F)c3)n2)cc1	Arrestin-AP2 inh 85.5 | Arr-AP2 CP1 inactive | GST-FITC bead inactive
OCC1(CCOc2ccccc2)CCN(Cc2ccc(OC(F)F)cc2)CC1	none
Nc1ncn([C@@H]2O[C@H](CO)[C@@H](O)[C@H]2O)c(=O)n1	none (no result: pCIP destab)
CCOC(=O)N1CCN(C(=O)/C(=C/c2cccs2)NC(=O)c2ccc(OC)c(OC)c2)CC1	Arrestin-AP2 inh 60.0 | Arr-AP2 CP1 inactive | GST-FITC bead inactive
COC(=O)C1=C(NC(=O)COc2ccc(Cl)cc2Cl)CCS1	Arrestin-AP2 inh 67 | Arr-AP2 CP1 inactive | GST-FITC bead inactive
COc1ccc(C(=O)C2CCCN(S(=O)(=O)N(C)C)C2)c(C)c1 (stereo not drawn)	none
CNC(=S)N/N=C/c1c(C)nn(-c2ccccc2)c1Cl	none (no result: VLA-4 inh)
COc1cc(C2C(C(C)=O)=C(O)C(=O)N2CCN(C)C)ccc1O (stereo not drawn)	Arrestin-AP2 inh 68.9 | Arr-AP2 CP1 inactive | GST-FITC bead inactive
COC(=O)c1ccc(CNC(=O)C2CCC(=O)N(CCc3ccccc3)C2)cc1 (stereo not drawn)	none | Arr-AP2 CP1 inactive | GST-FITC bead inactive
CC(C)(C)[C@H]1C=C(C(=O)N2CCOCC2)O[C@@H](OCCCCO)C1	Arrestin-AP2 inh 54.0 (no result: VLA-4 inh) | Arr-AP2 CP1 inactive | GST-FITC bead inactive
C(=N\n1cnnc1)/c1ccc(N2CCOCC2)cc1	none
C(=N\n1cnnc1)/c1ccc(N2CCOCC2)s1	Arrestin-AP2 inh 92.1 | Arr-AP2 CP1 inactive | GST-FITC bead inactive
CCOC(=O)c1c(-c2cccs2)csc1NC(=O)c1ccncc1	none
Cc1nn(CCCC(=O)Nc2ccccn2)c(C)c1[N+](=O)[O-]	none
Cc1ccc(-n2c(C)cc(C(=O)CN3CCOCC3)c2C)cc1	none
COc1cccc(-n2nc3c(=S)[nH]nc(C)c3c2C)c1	Arrestin-AP2 inh 85.1 | Arr-AP2 CP1 inactive | GST-FITC bead inactive
Cc1c(NC(=O)c2c(F)cccc2F)c(=O)n(-c2ccccc2)n1C	none
C=C(C)[C@@H]1CC=C(CN2CCN(Cc3ccccc3)CC2)CC1	Arrestin-AP2 inh 60.0 | Arr-AP2 CP1 inactive | GST-FITC bead inactive
O=C(COc1ccc2c3c(c(=O)oc2c1)CCCC3)N1CCN(c2ccc(F)cc2)CC1	none
Cc1c(NC(=O)C2CCN(S(=O)(=O)c3ccccc3)CC2)c(=O)n(-c2ccccc2)n1C	none
CCn1c(=O)n(CC)c2cc(N3CCCC3)c(NC(=O)c3c(F)cccc3F)cc21	none | Arr-AP2 CP1 inactive | GST-FITC bead inactive
O=C(c1cncc(Br)c1)N1CCCc2ccccc21	none
O=C(c1ccccc1)C(O)(Cc1ccccc1)c1ccccc1 (stereo not drawn)	none (no result: pCIP destab)
CCOc1ccc(C(=O)Nc2cc3c(cc2N2CCCC2)n(CC)c(=O)n3CC)cc1OCC	none | Arr-AP2 CP1 inactive | GST-FITC bead inactive
O=C(COC(=O)Cn1cnc2ccccc21)Nc1ccc2c(c1)C(=O)c1ccccc1C2=O	Arrestin-AP2 inh 100.0 | Arr-AP2 CP1 inactive | GST-FITC bead inactive
Cc1ccc(-c2cc(C(F)(F)F)n3ncc(C(=O)N4CCCc5ccccc54)c3n2)cc1	none | Arr-AP2 CP1 49! | GST-FITC bead 56!
COCCN1C(=O)C(O)=C(C(C)=O)C1c1ccc(OC)c(OC)c1 (stereo not drawn)	none
CC1CCCC(NC(=O)CN2C(=O)NC(C)(c3ccccc3)C2=O)C1C (stereo not drawn)	none (no result: pCIP destab, VLA-4 inh, JMJD2C inh)
CCOC(=O)CCSc1nc2c(c(C(F)(F)F)c1C#N)CCC2	none
CCOc1ccc(/C=N/NC(=O)Cc2csc(Nc3cccc(C(F)(F)F)c3)n2)c(OCC)c1	none
O=C(CN1C(=O)CS/C1=C\c1nc(-c2ccc(Cl)cc2)cs1)Nc1cccnc1Cl	Arrestin-AP2 inh 60.8 | Arr-AP2 CP1 inactive | GST-FITC bead inactive
COc1ccc(C(=O)COC(=O)c2ccccn2)cc1OC	Arrestin-AP2 inh 56 (no result: pCIP destab) | Arr-AP2 CP1 inactive | GST-FITC bead inactive
CCOc1cc(CNc2ccc(N3CCCC3)cc2)cc(Cl)c1OC	Arrestin-AP2 inh 55.0 | Arr-AP2 CP1 inactive | GST-FITC bead inactive
